Screening results from PubChem.
Lipid droplet – hepatic lipid droplet formation modulation | AML12 mouse hepatocytes, oleate lipid droplets, BODIPY imaging | inhibition, % at 6.5 µM | 240,000 compounds, 0.4% hits;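 active = lipid droplet intensity inhibited by at least 50%, with more than 500 cells counted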
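System: AML12 hepatocytes (mouse). Probe or stimulus: oleic acid at 100 µM to induce lipid droplet formation. Times: overnight treatment with compound plus oleate. Detection: Image-based BODIPY and DAPI two-channel analysis. Evaluation: percent inhibition of filter-corrected integrated lipid droplet intensity per well.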
aDG glyco act – increases alpha dystroglycan glycosylation. Pro5-aDG cells, alpha-DG glycosylation AlphaScreen (IIH6); 0% Pro5, 100% B10-LARGE cell signal. activation, % at 10 µM. 360,000 compounds, 0.22% hits;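 active = activation of at least 8% versus controls, or a plate z-score of at least 8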;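 also: Pro5 are CHO cells carrying HIG-tagged alpha-DG that lacks glycosylation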
NPR1 activator – GC-A (human) enzyme activation; 370,000 compounds, 0.14% hits; activation, % at 10 µM; HEK293 GC-A cells, cGMP TR-FRET, EC30 ANP; 0% at EC30 ANP, 100% saturating ANP; in the data active = activation above about 40%
NR3A LBD binder – NR3A (human) ligand-binding domain modulation | NR3A LBD differential scanning fluorimetry, Tm shift; 0% = protein alone, 100% = glycine-bound protein | Tm shift relative to glycine control, % at 25 µM | 340,000 compounds, 2.5% hits | AID 1259313;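 active = melting temperature shift of at least 10% of the positive control shift, at one fixed dose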
GASC-1 inh – blocks human GASC-1 demethylase activity; 330,000 compounds, 0.069% hits; inhibition, % at 2.35 µM; Q9H3R0; GST-JMJD2C(1-420) H3K9me3 demethylation, DELFIA europium;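 active = more than half of a compound's replicate wells show inhibition beyond 50%, single wells judged on their own value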;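 also: signal counts dimethyl H3K9 product captured on neutravidin plate; 0% = median of DMSO wells and 100% = 0.3 times that DMSO median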
Target sequence (Q9H3R0 1-420 limits assumed): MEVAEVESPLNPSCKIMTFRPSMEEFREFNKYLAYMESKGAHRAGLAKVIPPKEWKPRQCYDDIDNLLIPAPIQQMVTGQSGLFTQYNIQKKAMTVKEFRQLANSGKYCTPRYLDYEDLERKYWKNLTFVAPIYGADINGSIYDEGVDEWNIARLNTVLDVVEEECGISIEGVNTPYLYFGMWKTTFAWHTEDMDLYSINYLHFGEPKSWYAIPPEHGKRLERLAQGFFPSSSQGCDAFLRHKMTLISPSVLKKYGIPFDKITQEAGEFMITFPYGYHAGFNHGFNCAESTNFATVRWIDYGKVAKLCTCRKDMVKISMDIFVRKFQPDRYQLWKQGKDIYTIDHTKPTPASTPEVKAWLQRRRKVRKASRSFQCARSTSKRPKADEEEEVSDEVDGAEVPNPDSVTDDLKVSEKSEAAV
NPR2 activator – GC-B (human) receptor activation | activation, % at 10 µM | AID 1920062 | P20594 | 370,000 compounds, 0.11% hits | HEK293-GC-B cells, CNP EC30, cGMP TR-FRET; 0% at EC30 CNP, 100% saturating CNP;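 active = activation at 10 µM reaching about 35% in either raw or pattern-adjusted values, limit read from the data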
Lipid drop inh – hepatic lipid droplet formation inhibition, confirmed; shares compounds with Lipid droplet; AML12 mouse hepatocytes, BODIPY lipid droplet imaging; droplets induced with 100 µM oleic acid; inhibition, % at 5.2 µM; 870 compounds, 65% hits; AID 463183;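 active = inhibition of lipid droplet metric at least 50%, with more than 300 cells in each of four replicates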;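 also: plate controls were DMSO with oleic acid for no effect and 5 µM Triacsin-C for full effect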
AML12 cytotox – counter-screen for cytotoxicity in AML12 mouse hepatocytes. shares compounds with Lipid droplet. 870 compounds, 3% hits. z-score at 5 µM. AID 463200. DAPI nuclear morphology cytotoxicity imaging; active compounds read high; cells fed 100 µM oleate overnight; in the data active = z-score above about 6.3;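 also: compound exposure lasted overnight at 37 °C before fixation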
AML12 tox conf – confirmation of cytotoxicity in AML12 mouse hepatocytes; shares compounds with Lipid droplet; AML12 mouse hepatocyte viability, ATP luminescence; cells loaded with 100 µM oleic acid; cytotoxicity, % at 50 µM; 530 tested, under 10 active; AID 463219;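 active = cytotoxicity above 50% in each of four replicates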;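 also: compound exposure lasted overnight at 37 °C before the ATP read; 0% = DMSO-treated cells and 100% = wells with no cells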
Numbers without * were called inactive. In the library only some 3% were active in any assay of this set; here they are far more common.

How did CC(C)(C)C(=O)Cn1c(=O)n(CC2CCCO2)c(=O)c2ccccc21 (stereo unspecified) do in these assays?
Lipid droplet: 54.6*; aDG glyco act: 0.2; NPR1 activator: 0.6; NR3A LBD binder: -1.5; GASC-1 inh: -14.7; NPR2 activator: 2.7; Lipid drop inh: 9.3; AML12 cytotox: -0.424

How did CCCCN(CCCNC(=O)Cn1nc(CC)n2c(cc3sc(C)cc32)c1=O)Cc1ccccc1 do in these assays?
Lipid droplet: 69.1*; aDG glyco act: 0.0; NPR1 activator: -6.8; NR3A LBD binder: -0.5; GASC-1 inh: 7.5; NPR2 activator: -4.3; Lipid drop inh: 88.9*; AML12 cytotox: -0.5; AML12 tox conf: 15.3

Results for C=CCSc1n[nH]c(-c2ccc(OCCCC)cc2)n1 ?
Lipid droplet: 54.5*; aDG glyco act: 0.2; NPR1 activator: 2.6; NR3A LBD binder: -8.7; GASC-1 inh: -1.6; NPR2 activator: -3.7; Lipid drop inh: 97.7*; AML12 cytotox: 0.301; AML12 tox conf: 12.7

How did CCSc1n[nH]c2nc3c(c(=O)n12)C1(CCCC1)Cc1ccccc1-3 do in these assays?
aDG glyco act: -0.1; NPR1 activator: 3.2; NR3A LBD binder: -3.7; GASC-1 inh: 0.0; NPR2 activator: 1.9

Results for COc1cc2c(cc1NC(=O)CSc1nc3ccc(C)cc3[nH]1)oc1ccccc12 ?
Lipid droplet: 52.1*; GASC-1 inh: -9.8; Lipid drop inh: 98.7*; AML12 cytotox: -0.06

What do the screens show for `O=C(COC(=O)/C=C/c1ccccc1Cl)NC1CCCC1`?
aDG glyco act: -0.2; NPR1 activator: 3.8; NR3A LBD binder: -1.0; GASC-1 inh: 9.0; NPR2 activator: -1.3

What do the screens show for `CCOC(=O)N1C(=O)C[C@](Sc2ccc(OC)cc2)(C(=O)N(C)C)[C@H]1c1ccc(OC)cc1`?
NPR1 activator: 0.6; NPR2 activator: -1.1

What do the screens show for `CC(C)C(=O)N(Nc1nc2ccccc2s1)C(=O)C(C)C`?
Lipid droplet: 72.0*; aDG glyco act: 0.0; NPR1 activator: 0.6; NR3A LBD binder: -6.8; GASC-1 inh: -3.5; NPR2 activator: -1.7; Lipid drop inh: 70.0*; AML12 cytotox: 0.0559; AML12 tox conf: 8.0

How did COc1ccc(N=C2C(=Nc3ccc(OC)cc3)N(c3ccc(OC)cc3)C(=S)N2c2ccccc2)cc1 do in these assays?
Lipid droplet: 41.4; aDG glyco act: 0.0; NPR1 activator: 3.0; NR3A LBD binder: -2.6; GASC-1 inh: 3.4; NPR2 activator: -2.1

Results for Cn1c(CNC(=O)CNC(=O)c2ccccc2)cc(=O)n(C)c1=O ?
Lipid droplet: 7.0; aDG glyco act: 0.0; NPR1 activator: 4.3; NR3A LBD binder: 0.0; GASC-1 inh: inconclusive; NPR2 activator: 5.5

What do the screens show for `Oc1c(/C=C/C=C/C=Nc2ccccc2)sc(=S)n1Cc1ccccc1`?
Lipid droplet: 74.3*; aDG glyco act: 0.2; NPR1 activator: -6.0; NR3A LBD binder: 10.2*; GASC-1 inh: 7.8; NPR2 activator: -2.8; Lipid drop inh: 75.7*; AML12 cytotox: 0.807; AML12 tox conf: 27.7
